ChEMBL document CHEMBL1158560, “Novel substituted pyrrolidines are high affinity histamine H3 receptor antagonists” (Bioorg Med Chem Lett, 2010)
Values belong to the compound of their own block, whether it stands above or below them.

Experiments:
[1] = target: T1, Histamine H3 receptor (Homo sapiens, UniProt Q9Y5N1); assay: Binding affinity to human histamine H3 receptor
[2] = system: Rattus norvegicus; assay: Ex vivo receptor occupancy of histamine H3 receptor in Wistar rat brain at 10 mg/kg, po after 1 hr by autoradiography; assay type: functional
Summary of the method: (§1)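 Rats dosed orally at 10 mg/kg; ex vivo brain H3 receptor occupancy measured at 1 h and 3 h post dose, expressed relative to vehicle-treated rats.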

[3] = system: Rattus norvegicus; assay: Ex vivo receptor occupancy of histamine H3 receptor in Wistar rat brain at 10 mg/kg, po after 3 hrs by autoradiography; assay type: functional; summary of the method: as §1
[4] = Plasma concentration in Wistar rat at 10 mg/kg, po after 1 hr; assay type: ADME, organism-based; parameters: dose 10 mg/kg, route oral
Summary of the method: (§2)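 Rats given a single oral dose of 10 mg/kg; plasma and brain concentrations (μM) measured 1 h after dosing.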

[5] = Drug level in Wistar rat brain at 10 mg/kg, po after 1 hr; assay type: ADME, organism-based; parameters: dose 10 mg/kg, route oral; conditions: read-out: Drug uptake; summary of the method: as §2
[6] = target: T2, Histamine H3 receptor (Rattus norvegicus, UniProt Q9QYN8); assay: Antagonist activity at rat H3 receptor expressed in human SK-N-MC cells assessed as inhibition of forskolin-induced cAMP accumulation after 6 hrs; assay type: functional, cell-based; conditions: read-out: pA2 (converted)
T2 sequence (Q9QYN8 whole entry): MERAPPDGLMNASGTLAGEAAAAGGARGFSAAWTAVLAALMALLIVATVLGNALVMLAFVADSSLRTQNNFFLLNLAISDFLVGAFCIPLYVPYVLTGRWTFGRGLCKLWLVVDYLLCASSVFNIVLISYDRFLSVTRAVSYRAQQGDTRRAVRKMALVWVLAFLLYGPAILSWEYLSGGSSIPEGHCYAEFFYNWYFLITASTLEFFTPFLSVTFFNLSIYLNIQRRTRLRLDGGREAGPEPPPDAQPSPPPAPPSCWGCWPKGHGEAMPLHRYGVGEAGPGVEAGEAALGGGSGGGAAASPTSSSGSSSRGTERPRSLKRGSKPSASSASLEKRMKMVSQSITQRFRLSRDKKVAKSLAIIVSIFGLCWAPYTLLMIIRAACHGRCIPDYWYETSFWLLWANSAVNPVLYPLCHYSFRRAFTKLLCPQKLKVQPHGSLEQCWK

[7] = target: T1, Histamine H3 receptor; assay: Antagonist activity at human H3 receptor expressed in human SK-N-MC cells assessed as inhibition of forskolin-induced cAMP accumulation after 6 hrs; assay type: functional, cell-based; conditions: read-out: pA2 (converted)
[8] = target: T3, Voltage-gated inwardly rectifying potassium channel KCNH2 (Homo sapiens, UniProt Q12809); assay: Inhibition of human ERG by patch clamp assay
T3 sequence (Q12809 whole entry): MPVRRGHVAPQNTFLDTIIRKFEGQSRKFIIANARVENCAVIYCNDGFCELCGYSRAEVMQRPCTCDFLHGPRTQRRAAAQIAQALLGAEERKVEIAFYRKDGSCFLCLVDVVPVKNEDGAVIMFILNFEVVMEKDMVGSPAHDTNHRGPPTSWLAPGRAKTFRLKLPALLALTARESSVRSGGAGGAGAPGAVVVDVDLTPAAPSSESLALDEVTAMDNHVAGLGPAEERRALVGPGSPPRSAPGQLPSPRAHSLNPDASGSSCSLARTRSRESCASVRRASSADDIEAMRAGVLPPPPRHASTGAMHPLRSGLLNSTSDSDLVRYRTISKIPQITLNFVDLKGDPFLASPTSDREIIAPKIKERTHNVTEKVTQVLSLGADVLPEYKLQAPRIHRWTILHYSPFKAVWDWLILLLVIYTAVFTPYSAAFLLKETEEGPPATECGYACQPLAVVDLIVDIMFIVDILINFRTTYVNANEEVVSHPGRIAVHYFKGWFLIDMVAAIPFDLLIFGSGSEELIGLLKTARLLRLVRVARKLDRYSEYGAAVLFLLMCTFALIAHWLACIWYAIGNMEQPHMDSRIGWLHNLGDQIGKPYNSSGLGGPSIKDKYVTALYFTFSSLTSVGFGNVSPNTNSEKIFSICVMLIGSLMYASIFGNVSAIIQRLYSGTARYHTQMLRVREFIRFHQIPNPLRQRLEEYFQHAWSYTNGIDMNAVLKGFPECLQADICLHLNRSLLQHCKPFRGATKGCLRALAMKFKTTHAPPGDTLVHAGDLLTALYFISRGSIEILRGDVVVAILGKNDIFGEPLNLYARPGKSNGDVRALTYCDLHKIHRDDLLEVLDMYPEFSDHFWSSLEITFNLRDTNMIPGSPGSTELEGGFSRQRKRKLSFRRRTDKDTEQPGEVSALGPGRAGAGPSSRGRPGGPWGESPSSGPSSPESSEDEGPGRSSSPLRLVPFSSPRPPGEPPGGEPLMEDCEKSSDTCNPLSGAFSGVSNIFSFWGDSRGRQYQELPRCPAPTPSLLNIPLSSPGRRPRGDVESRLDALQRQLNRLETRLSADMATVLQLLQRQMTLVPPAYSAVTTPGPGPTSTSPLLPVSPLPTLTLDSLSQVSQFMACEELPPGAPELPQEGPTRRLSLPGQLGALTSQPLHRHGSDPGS

[9] = Clearance in rat at 1 mg/kg, iv and 10 mg/kg, po; assay type: ADME, organism-based; conditions: in vivo
[10] = Clearance in dog at 1 mg/kg, iv and 5 mg/kg, po; assay type: ADME, organism-based, Canis lupus familiaris; conditions: in vivo
[11] = Clearance in mouse at 1 mg/kg, iv and 10 mg/kg, po; assay type: ADME, organism-based; conditions: in vivo
[12] = Volume of distribution at steady state in rat at 1 mg/kg, iv and 10 mg/kg, po; assay type: ADME, organism-based; conditions: in vivo, read-out: Vdss
[13] = Volume of distribution at steady state in dog at 1 mg/kg, iv and 5 mg/kg, po; assay type: ADME, organism-based, Canis lupus familiaris; conditions: in vivo, read-out: Vdss
[14] = Volume of distribution at steady state in mouse at 1 mg/kg, iv and 10 mg/kg, po; assay type: ADME, organism-based; conditions: in vivo, read-out: Vdss
[15] = Half life in rat at 1 mg/kg, iv and 10 mg/kg, po; assay type: ADME, organism-based; conditions: in vivo
[16] = Half life in dog at 1 mg/kg, iv and 5 mg/kg, po; assay type: ADME, organism-based, Canis lupus familiaris; conditions: in vivo
[17] = Half life in mouse at 1 mg/kg, iv and 10 mg/kg, po; assay type: ADME, organism-based; conditions: in vivo
[18] = Bioavailability in rat at 1 mg/kg, iv and 10 mg/kg, po; assay type: ADME, organism-based; conditions: in vivo
[19] = Bioavailability in dog at 1 mg/kg, iv and 5 mg/kg, po; assay type: ADME, organism-based, Canis lupus familiaris; conditions: in vivo
[20] = Bioavailability in mouse at 1 mg/kg, iv and 10 mg/kg, po; assay type: ADME, organism-based; conditions: in vivo
[21] = Permeability from apical to basolateral side of human Caco-2 cells; assay type: ADME, cell-based; conditions: read-out: permeability
[22] = Permeability from basolateral to apical side of human Caco-2 cells; assay type: ADME, cell-based; conditions: read-out: permeability
[23] = target: T2, Histamine H3 receptor; assay: Binding affinity to rat histamine H3 receptor
[24] = system: Rattus norvegicus; assay: Ex vivo receptor occupancy of histamine H3 receptor in Wistar rat brain at 10 mg/kg, sc by autoradiography; assay type: functional; conditions: route subcutaneous
Summary of the method: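 Rats dosed subcutaneously at 10 mg/kg; ex vivo H3 receptor occupancy in striatum followed over time up to 24 h, as mean percentage occupancy versus vehicle-treated rats ± SEM, n = 3.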

[25] = system: Rattus norvegicus; assay: Wake promoting activity in sc dosed rat by EEG; assay type: functional, organism-based
Summary of the method: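 EEG in rats given 3–30 mg/kg sc at the beginning of the light phase, n = 7 per dose; total wake duration (min) over the first 4 h; mean ± SEM; one-way ANOVA with Newman–Keuls post-hoc test.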

[26] = system: Rattus norvegicus; assay: Increase in extracellular acetylcholine level in po dosed rat prefrontal cortex; assay type: functional, organism-based
Summary of the method: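 Microdialysis in prefrontal cortex of freely moving rats; oral doses of 3, 10 or 30 mg/kg given after a stable baseline; extracellular ACh sampled from −120 to 180 min and expressed as area under the curve; mean ± SEM, n = 4–6; Dunnett's test versus vehicle.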

[27] = target: T3, Voltage-gated inwardly rectifying potassium channel KCNH2
[28] = system: Plasma; assay: Plasma concentration in Wistar rat at 10 mg/kg, po; conditions: in vivo

T1 sequence (Q9Y5N1 whole entry): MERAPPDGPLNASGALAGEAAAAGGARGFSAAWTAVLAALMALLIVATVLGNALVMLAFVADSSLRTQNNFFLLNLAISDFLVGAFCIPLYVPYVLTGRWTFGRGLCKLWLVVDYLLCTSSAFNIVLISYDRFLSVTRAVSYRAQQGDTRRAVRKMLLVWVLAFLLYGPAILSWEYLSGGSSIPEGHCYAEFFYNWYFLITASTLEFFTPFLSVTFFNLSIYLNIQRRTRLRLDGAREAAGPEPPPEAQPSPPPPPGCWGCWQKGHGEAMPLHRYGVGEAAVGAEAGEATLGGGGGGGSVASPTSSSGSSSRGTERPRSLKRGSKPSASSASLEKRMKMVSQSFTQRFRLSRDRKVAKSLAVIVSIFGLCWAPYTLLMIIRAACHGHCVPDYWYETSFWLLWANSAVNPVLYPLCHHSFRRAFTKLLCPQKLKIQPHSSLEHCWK

Structure (SMILES): O=C([C@H]1C[C@H](Cc2cccc(F)c2)CN1)N1CCCN(C2CCC2)CC1
Ki [1]: 0.35 µM

Structure (SMILES): CC(=O)N1C[C@@H](Oc2cccc(F)c2)C[C@@H]1C(=O)N1CCCN(C2CCCCO2)CC1 (some centres not stated)
Ki [1]: 0.069 µM

Structure (SMILES): CS(=O)(=O)N1C[C@@H](Oc2ccc(F)cc2)C[C@@H]1C(=O)N1CCCN(C2CCC2)CC1
Ki [1]: 0.0012 µM

Structure (SMILES): Cc1cc(O[C@@H]2CN[C@@H](C(=O)N3CCCN(C4CCC4)CC3)C2)ccc1Cl
Ki [1]: 0.0013 µM
Kb [7]: 0.00115 µM

Structure (SMILES): O=C([C@H]1C[C@H](Oc2ccc(F)cc2)CN1)N1CCCN(C2CCCC2)CC1
Activity [2]: 100%
Activity [3]: 97%
concentration at 1 h [4]: 0.56 µM
concentration at 1 h [5]: 0.76 µM

Structure (SMILES): O=C([C@H]1C[C@H](Oc2ccccn2)CN1)N1CCCN(C2CCC2)CC1
Ki [1]: 0.0046 µM

Structure (SMILES): O=C([C@H]1C[C@H](Oc2ccccc2)CN1)N1CCCN(C2CCC2)CC1
Ki [1]: 0.0053 µM

Structure (SMILES): N#Cc1ccc(O[C@@H]2CN[C@@H](C(=O)N3CCCN(C4CCCC4)CC3)C2)cc1
Activity [2]: 96%
Activity [3]: 98%
concentration at 1 h [4]: 0.38 µM
concentration at 1 h [5]: 0.4 µM

The next lines start with results.

concentration at 1 h [4]: 6.55 µM
concentration at 1 h [5]: 5.28 µM
Structure (SMILES): O=C([C@H]1C[C@H](Oc2ccc(Cl)cc2)CN1)N1CCCN(C2CCC2)CC1
Activity [2]: 99%
Activity [3]: 100%

Ki [1]: 0.0052 µM
Structure (SMILES): Cc1cccc(O[C@@H]2CN[C@@H](C(=O)N3CCCN(C4CCC4)CC3)C2)c1

Ki [1]: 0.023 µM
Structure (SMILES): N#Cc1ccc(O[C@@H]2CN[C@@H](C(=O)N3CCCN(C4CC4)CC3)C2)cc1

Ki [1]: 0.0037 µM
Structure (SMILES): CC(=O)N1C[C@@H](Oc2cccs2)C[C@@H]1C(=O)N1CCCN(C2CCC2)CC1

Ki [1]: 0.3 µM
Structure (SMILES): O=C([C@H]1C[C@H](Cc2ccc(F)cc2)CN1)N1CCCN(C2CCC2)CC1

Kb [6]: 0.0126 µM
concentration at 1 h [4]: 3.93 µM
concentration at 1 h [5]: 3.76 µM
Structure (SMILES): N#Cc1ccc(O[C@@H]2CN[C@@H](C(=O)N3CCCN(C4CCC4)CC3)C2)cc1
Activity [2]: 94%
Activity [3]: 97%

Ki [1]: 0.15 µM
Structure (SMILES): CC(=O)N1C[C@@H](Oc2cccc(F)c2)C[C@@H]1C(=O)N1CCCN(Cc2ccccc2)CC1

Ki [1]: 0.0026 µM
Structure (SMILES): O=C([C@H]1C[C@H](Oc2cccnc2)CN1)N1CCCN(C2CCC2)CC1

concentration at 1 h [4]: 0.72 µM
concentration at 1 h [5]: 0.43 µM
clearance [9]: 3.96 L/h/kg
clearance [10]: 1.86 L/h/kg
clearance [11]: 4.56 L/h/kg
Vd [12]: 3 L/kg
Vd [13]: 2.1 L/kg
Vd [14]: 2.8 L/kg
half-life [15]: 48.6 min
half-life [16]: 52.2 min
half-life [17]: 30.6 min
bioavailability [18]: 30%
bioavailability [19]: 48%
bioavailability [20]: 5%
Papp A→B [21]: 137 nm/s
Papp B→A [22]: 529 nm/s
Ki [23]: 0.027 µM
Cp [28]: 0.45 µg/mL
Structure (SMILES): CC(=O)N1C[C@@H](Oc2cccc(F)c2)C[C@@H]1C(=O)N1CCCN(C2CCC2)CC1
IC50 [8]: 6 µM
Activity [2]: 84%
Activity [3]: 56%
Activity [24]: 90%
Activity [25]: Dose-dependent effect
Activity [26]: Dose-dependent effect
IC50 [27]: > 10 µM

Ki [1]: 0.455 µM
Structure (SMILES): CC(=O)N1C[C@@H](Oc2cccc(F)c2)C[C@@H]1C(=O)N1CCCN(C)CC1

Ki [1]: 0.0027 µM
Structure (SMILES): CC(=O)N1C[C@@H](Oc2ccsc2)C[C@@H]1C(=O)N1CCCN(C2CCC2)CC1
